Assay results published in ChEMBL document CHEMBL1150647, “New diarylheptanoids from the stems of Carpinus cordata” (J Nat Prod, 2002).
In brackets after ≈: the same amount, converted by molar mass.

These compounds were tested on Radical scavenging activity (assay: Antioxidant activity assessed as DPPH free radical scavenging activity after 30 mins).
Format: functional
Procedure, shortened: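 Test samples in EtOH mixed with 100 µM ethanolic DPPH and incubated at 37 °C for 30 min. Absorbance was read at 515 nm. Percent inhibition was calculated against an ethanol-treated control. IC50 is the sample concentration that scavenges 50% of DPPH radicals.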

SMILES | IC50
O=C1CCc2ccc(O)c(c2)-c2cc(ccc2O)C[C@H](O)[C@H](O)[C@H]1O [CARPINONTRIOL B] | 80.2 µg/mL (≈ 233 µM)
O=C1CC[C@H](O)Cc2ccc(O)c(c2)-c2cc(ccc2O)C[C@H]1O [CASUARINONDIOL] | > 100 µg/mL
Oc1cc(O)c2c(c1)O[C@H](c1ccc(O)c(O)c1)[C@@H](O)C2 [CIANIDANOL] | 2.7 µg/mL (≈ 9.3 µM)
O=C(O[C@@H]1Cc2c(O)cc(O)cc2O[C@@H]1c1cc(O)c(O)c(O)c1)c1cc(O)c(O)c(O)c1 [EPIGALOCATECHIN GALLATE] | 2.7 µg/mL (≈ 5.89 µM)
COC(=O)c1cc(O)c(O)c(O)c1 [GALLIC ACID METHYL ESTER] | 4.9 µg/mL (≈ 26.6 µM)
Oc1ccc(/C=C/c2cc(O)cc(O)c2)cc1 [RESVERATROL] | 16.2 µg/mL (≈ 71 µM)

Continued, values first:

IC50 | SMILES
> 100 µg/mL | COC(=O)c1cc(O)c(O[C@@H]2O[C@H](CO)[C@@H](O)[C@H](O)[C@H]2O)c(O)c1
4.9 µg/mL (≈ 9.83 µM) | COC(=O)c1cc(O)c(O)c(O[C@@H]2O[C@H](COC(=O)c3cc(O)c(O)c(O)c3)[C@@H](O)[C@H](O)[C@H]2O)c1
4.6 µg/mL (≈ 13.3 µM) | COC(=O)c1cc(O)c(O)c(O[C@@H]2O[C@H](CO)[C@@H](O)[C@H](O)[C@H]2O)c1
> 100 µg/mL | O=C1C[C@@H](O)[C@@H](O)Cc2ccc(O)c(c2)-c2cc(ccc2O)C[C@H]1O [CARPINONTRIOLS A]
